Experimental data collected from several papers.
CSF1R: Macrophage colony-stimulating factor 1 receptor (CSF1R, Homo sapiens, UniProt P07333)
CSF1R autoinhibited: Macrophage colony-stimulating factor 1 receptor, autoinhibited (CSF1R, Homo sapiens, UniProt P07333)

Cc1cnn2ncc(-c3ccnc(N(C)C)n3)c2c1  remaining binding (CSF1R; binding; 1 µM): 100%
Nc1ncc2c(n1)-c1c([nH]c3ccc(C#CC4CC4)cc13)CCCC2  remaining binding (CSF1R autoinhibited; binding, competition with immobilised ligand; 1 µM): 85%
CNC(=O)[C@@H]1CC[C@@H](n2c(-c3ccc4cnccc4c3)nc3ccc(C(=O)NCc4cccc(C(N)=O)c4)cc32)C1  remaining binding (CSF1R autoinhibited; binding, competition with immobilised ligand; 1 µM): 80%
O=C(NCCCN1CCOCC1)c1ccc(Nc2nccc(-c3cc4ccccc4s3)n2)cc1  remaining binding (CSF1R; binding, competition with immobilised ligand; 1 µM): 50%
C=CC(=O)N1CCC(C(=O)NCC(=O)N2CCN(c3nc(-c4cnc(N)nc4C(F)F)nc(N4CCOCC4)n3)CC2)CC1  remaining binding (CSF1R autoinhibited; binding, competition with immobilised ligand; 1 µM): 20%
CN(C)c1nccc(-c2cnc3ncccn23)n1  remaining binding (CSF1R; binding; 1 µM): 100%
C[C@@H](c1ccc(-n2cnc3c(N)ncnc32)cc1)N1CCc2nn(C)c(Cc3ccccc3)c2C1=O  remaining binding (CSF1R; binding, competition with immobilised ligand; 0.1 µM): 100%
N[C@H]1CCN(c2nccc(-c3cnn4ncccc34)n2)C1  remaining binding (CSF1R autoinhibited; binding; 1 µM): 100%
c1cncc(-c2cccc(Nc3nccc(NC4CCCCC4)n3)c2)c1  remaining binding (CSF1R; binding, competition with immobilised ligand; 10 µM): 0.15%
CN(C)c1nccc(-c2cnn3ncccc23)n1  remaining binding (CSF1R; binding; 1 µM): 100%
CC(C)(C)c1ccc(-c2nc(CBr)nn2-c2cccc(O)c2)cc1  remaining binding (CSF1R; cell-free assay, competition with immobilised ligand; 10 µM): 98%
CCN1CCN(Cc2ccc(C(=O)Nc3ccc(C)c(Oc4ccc5c(c4)CC(=O)N5)c3)cc2C(F)(F)F)CC1  remaining binding (CSF1R; binding, competition with immobilised ligand; 1 µM): 2%
CC1CCCN1c1nccc(-c2cnn3ncccc23)n1 (stereo not drawn)  remaining binding (CSF1R autoinhibited; binding; 1 µM): 99%
CS(=O)(=O)N1CCCC(NC(=O)[C@H](CCC2CCCCC2)NC(=O)c2ccc(CNc3ncnc4c3nnn4-c3ccccc3)cc2)C1 (stereo partly drawn)  remaining binding (CSF1R autoinhibited; cell-free assay, competition with immobilised ligand; 0.1 µM): 100%
O=C(c1ccc(Nc2nccc(-c3cc4ccccc4s3)n2)cc1)N1CCC(N2CCCC2)CC1  remaining binding (CSF1R autoinhibited; binding, competition with immobilised ligand; 1 µM): 77%
O=C(Nc1ccc(Oc2ccc(F)cc2)cc1)N1CCc2ncccc2[C@H]1c1ccc(F)cc1  remaining binding (CSF1R autoinhibited; cell-free assay, competition with immobilised ligand; 1 µM): 95%
Cc1nc(NC(=O)N2CCC[C@H]2C(N)=O)sc1-c1ccnc(C(C)(C)C(F)(F)F)c1  remaining binding (CSF1R autoinhibited; binding, competition with immobilised ligand; 10 µM): 98%
C[C@H]1CCN(c2nccc(-c3cnn4ncccc34)n2)C1  remaining binding (CSF1R; binding; 1 µM): 100%
O=C(NCCCN1CCOCC1)c1ccc(Nc2ncc(Cl)c(-c3ccc(Cl)s3)n2)cc1  remaining binding (CSF1R autoinhibited; binding, competition with immobilised ligand; 1 µM): 42%
Cc1cc(-n2nc(Cc3cc(F)cc(C(F)(F)F)c3)nc2C)ccc1C(N)=O  remaining binding (CSF1R autoinhibited; cell-free assay, competition with immobilised ligand; 1 µM): 100%
COc1ncc2cc3ccccc3nc2c1C#N  remaining binding (CSF1R; cell-free assay, competition with immobilised ligand; 5 µM): 96%
F[C@@H]1CCN(c2nccc(-c3cnn4ncccc34)n2)C1  remaining binding (CSF1R autoinhibited; binding; 1 µM): 81%
Cc1cnc(Nc2ccc(C(=O)N3CCC(N4CCCC4)CC3)cc2)nc1-c1cc2ccccc2s1  remaining binding (CSF1R; binding, competition with immobilised ligand; 1 µM): 12%
O=C(Nc1c[nH]nc1C(=O)NC1CCNCC1)c1cc(F)cc(F)c1  remaining binding (CSF1R; binding, competition with immobilised ligand; 1 µM): 100%
O=C(c1ccc(Nc2ncc(Cl)c(-c3ccc(Cl)s3)n2)cc1)N1CCC(N2CCCC2)CC1  remaining binding (CSF1R autoinhibited; binding, competition with immobilised ligand; 1 µM): 17%
CNC(=O)Nc1ccc2c(c1)[C@@]1(CC2)OC(=O)N(CC(=O)N(Cc2ccc(F)cc2)[C@@H](C)C(F)(F)F)C1=O  remaining binding (CSF1R autoinhibited; cell-free assay, competition with immobilised ligand; 1 µM): 100%
CN(C)c1ncc(F)c(-c2cnn3ncccc23)n1  remaining binding (CSF1R; binding; 1 µM): 91%
C[C@@H]1CN(c2ccc3ncc(-c4ccc5[nH]nc(C6CC6)c5c4)n3n2)C[C@H](C)O1  remaining binding (CSF1R; binding, competition with immobilised ligand; 0.5 µM): 100%
CC(=O)Nc1c(C(C)=O)c(=O)n(C)c2nc(-c3ccc(Cl)cc3Cl)c(-c3ccc(Cl)cc3)cc12  remaining binding (CSF1R; cell-free assay, competition with immobilised ligand; 1 µM): 100%
COc1cnc(Nc2cccc(S(N)(=O)=O)c2)nc1N1CCN(c2ccccc2)C(=O)C1  remaining binding (CSF1R autoinhibited; binding, competition with immobilised ligand; 1 µM): 87%
COc1ccc2c(O[C@@H]3C[C@H]4C(=O)N[C@]5(C(=O)O)CC5/C=C\CCCCC[C@H](NC(=O)OC5CCCC5)C(=O)N4C3)cc(-c3csc(NC(=O)C(C)C)n3)nc2c1C (stereo partly drawn)  remaining binding (CSF1R; cell-free assay, competition with immobilised ligand; 1 µM): 71%
O=C(NCC1CCOCC1)c1n[nH]cc1NC(=O)c1c(F)cccc1F  remaining binding (CSF1R; binding, competition with immobilised ligand; 1 µM): 100%
CC(=O)c1c(NS(C)(=O)=O)c2cc(-c3ccc(Cl)cc3)c(-c3ccc(Cl)cc3Cl)nc2n(C)c1=O  remaining binding (CSF1R; cell-free assay, competition with immobilised ligand; 1 µM): 100%
COc1cnc(Nc2cccc(S(N)(=O)=O)c2)nc1N1CCN(c2ccccc2)CC1  remaining binding (CSF1R; binding, competition with immobilised ligand; 1 µM): 100%
O=C(c1ccc(Nc2ncc(Cl)c(-c3cc4ccccc4s3)n2)cc1)N1CCC(N2CCCC2)CC1  remaining binding (CSF1R autoinhibited; binding, competition with immobilised ligand; 1 µM): 56%
CO[C@@H](C)c1c(Nc2ccc([C@@H](N(C)C(=O)C3CCS(=O)(=O)CC3)C(F)(F)F)cc2)cnc2cc(Cl)nn12  remaining binding (CSF1R; cell-free assay, competition with immobilised ligand; 1 µM): 72%
